Reference: ChEMBL document CHEMBL2424622, “Development of amino-pyrimidine inhibitors of c-Jun N-terminal kinase (JNK): kinase profiling guided optimization of a 1,2,3-benzotriazole lead” (Bioorg Med Chem Lett, 2013)

Experiments:
[1] = biological target: T1, Mitogen-activated protein kinase 12 (Homo sapiens) (UniProt P53778); test: Competitive binding affinity to p38-gamma (unknown origin) at 10 uM in presence of ATP relative to control
T1 sequence (whole entry): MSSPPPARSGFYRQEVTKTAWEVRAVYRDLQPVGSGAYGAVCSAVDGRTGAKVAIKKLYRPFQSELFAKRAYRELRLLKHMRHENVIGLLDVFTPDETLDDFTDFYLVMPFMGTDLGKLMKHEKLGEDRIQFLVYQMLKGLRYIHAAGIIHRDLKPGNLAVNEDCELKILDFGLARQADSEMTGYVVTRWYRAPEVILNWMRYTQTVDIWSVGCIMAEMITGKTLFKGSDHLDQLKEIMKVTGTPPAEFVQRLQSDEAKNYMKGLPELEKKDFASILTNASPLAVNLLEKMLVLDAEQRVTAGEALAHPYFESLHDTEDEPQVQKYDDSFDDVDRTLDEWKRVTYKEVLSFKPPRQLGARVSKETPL
Procedure, shortened: (§1)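 In vitro ATP-site competition binding assay across a diverse panel of 128 kinases, with compound tested at a single concentration. Kinase selectivity scores (S15) were calculated from the panel profiles.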

[2] = biological target: Epidermal growth factor receptor (Homo sapiens) (UniProt P00533); test: Competitive binding affinity to EGFR (unknown origin) at 10 uM in presence of ATP relative to control
Chain of Epidermal growth factor receptor (Homo sapiens) (P00533 whole entry): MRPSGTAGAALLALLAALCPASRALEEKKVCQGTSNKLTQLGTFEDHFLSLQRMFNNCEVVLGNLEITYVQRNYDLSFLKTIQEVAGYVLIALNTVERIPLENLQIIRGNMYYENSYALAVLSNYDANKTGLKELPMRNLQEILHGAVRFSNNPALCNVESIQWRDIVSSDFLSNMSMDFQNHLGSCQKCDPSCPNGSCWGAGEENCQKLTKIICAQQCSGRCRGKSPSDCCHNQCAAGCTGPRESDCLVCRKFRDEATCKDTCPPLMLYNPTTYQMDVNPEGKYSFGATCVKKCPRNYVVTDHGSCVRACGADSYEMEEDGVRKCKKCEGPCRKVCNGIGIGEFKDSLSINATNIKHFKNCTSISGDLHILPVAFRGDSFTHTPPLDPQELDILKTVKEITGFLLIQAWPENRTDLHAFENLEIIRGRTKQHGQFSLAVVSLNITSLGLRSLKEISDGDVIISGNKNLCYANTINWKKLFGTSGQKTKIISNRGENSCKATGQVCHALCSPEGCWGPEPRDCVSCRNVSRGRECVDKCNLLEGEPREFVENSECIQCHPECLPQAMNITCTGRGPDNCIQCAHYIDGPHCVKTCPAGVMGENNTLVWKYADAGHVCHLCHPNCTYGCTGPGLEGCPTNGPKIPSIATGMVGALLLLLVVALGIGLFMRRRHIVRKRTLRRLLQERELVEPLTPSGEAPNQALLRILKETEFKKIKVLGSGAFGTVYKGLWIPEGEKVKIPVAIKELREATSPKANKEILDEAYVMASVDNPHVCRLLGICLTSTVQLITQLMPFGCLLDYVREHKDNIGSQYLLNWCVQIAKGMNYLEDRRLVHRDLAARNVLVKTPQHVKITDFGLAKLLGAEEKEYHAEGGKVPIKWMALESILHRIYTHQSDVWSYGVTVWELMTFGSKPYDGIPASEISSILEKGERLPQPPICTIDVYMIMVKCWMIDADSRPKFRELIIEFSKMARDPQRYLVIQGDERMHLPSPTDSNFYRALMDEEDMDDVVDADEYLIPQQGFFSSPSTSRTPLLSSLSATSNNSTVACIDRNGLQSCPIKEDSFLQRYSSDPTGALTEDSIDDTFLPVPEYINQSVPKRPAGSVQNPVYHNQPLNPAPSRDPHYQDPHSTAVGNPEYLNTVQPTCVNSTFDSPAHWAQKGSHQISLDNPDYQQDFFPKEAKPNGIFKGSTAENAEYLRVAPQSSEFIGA

[3] = biological target: Insulin receptor (Homo sapiens) (UniProt P06213); test: Competitive binding affinity to INSR (unknown origin) at 10 uM in presence of ATP relative to control
Chain of Insulin receptor (Homo sapiens) (P06213 28-758 limits assumed): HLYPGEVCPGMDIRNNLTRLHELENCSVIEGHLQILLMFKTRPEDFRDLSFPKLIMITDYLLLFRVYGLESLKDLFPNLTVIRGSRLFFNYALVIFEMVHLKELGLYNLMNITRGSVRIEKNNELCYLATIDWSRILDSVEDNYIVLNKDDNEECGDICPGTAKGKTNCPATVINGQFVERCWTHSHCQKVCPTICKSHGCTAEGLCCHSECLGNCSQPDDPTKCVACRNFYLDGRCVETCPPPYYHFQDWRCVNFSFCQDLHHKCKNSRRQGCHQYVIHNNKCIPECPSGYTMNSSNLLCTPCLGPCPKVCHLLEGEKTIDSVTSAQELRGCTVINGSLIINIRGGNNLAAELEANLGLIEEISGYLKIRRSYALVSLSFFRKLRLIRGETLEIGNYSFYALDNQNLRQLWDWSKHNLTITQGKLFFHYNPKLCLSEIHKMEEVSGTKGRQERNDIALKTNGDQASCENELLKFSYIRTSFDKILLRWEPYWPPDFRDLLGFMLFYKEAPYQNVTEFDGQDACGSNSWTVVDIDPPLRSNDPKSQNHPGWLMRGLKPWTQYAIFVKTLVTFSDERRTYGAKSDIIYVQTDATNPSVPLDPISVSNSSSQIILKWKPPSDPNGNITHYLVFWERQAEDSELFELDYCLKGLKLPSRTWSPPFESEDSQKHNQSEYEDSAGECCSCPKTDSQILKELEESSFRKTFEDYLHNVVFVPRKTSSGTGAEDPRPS
Chain of Insulin receptor (Homo sapiens) (P06213 763-1382 limits assumed): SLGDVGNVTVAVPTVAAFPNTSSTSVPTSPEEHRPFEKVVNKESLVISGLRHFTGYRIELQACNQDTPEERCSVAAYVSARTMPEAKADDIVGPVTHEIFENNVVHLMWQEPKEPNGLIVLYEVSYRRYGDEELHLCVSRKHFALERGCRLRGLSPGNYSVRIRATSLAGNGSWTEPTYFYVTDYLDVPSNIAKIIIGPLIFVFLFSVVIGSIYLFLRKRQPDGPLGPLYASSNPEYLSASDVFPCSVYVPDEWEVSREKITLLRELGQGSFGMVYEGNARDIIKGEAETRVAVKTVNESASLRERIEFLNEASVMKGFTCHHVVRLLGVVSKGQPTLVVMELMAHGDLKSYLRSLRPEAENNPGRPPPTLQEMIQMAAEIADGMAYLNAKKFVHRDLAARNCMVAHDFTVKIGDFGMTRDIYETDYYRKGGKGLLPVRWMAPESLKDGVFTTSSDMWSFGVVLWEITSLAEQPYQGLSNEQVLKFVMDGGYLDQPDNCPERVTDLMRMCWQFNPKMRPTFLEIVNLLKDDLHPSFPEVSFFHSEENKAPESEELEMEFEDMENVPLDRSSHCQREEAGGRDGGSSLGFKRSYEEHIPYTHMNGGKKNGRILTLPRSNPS
Procedure, shortened: (§2)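 In vitro ATP-site competition binding assay, part of profiling against a diverse panel of 128 kinases. Each compound was tested at a single concentration of 10 µM. Kinome selectivity was summarized as S15 selectivity scores.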

[4] = biological target: T2, Tyrosine-protein kinase TXK (Homo sapiens) (UniProt P42681); test: Competitive binding affinity to TXK (unknown origin) at 10 uM in presence of ATP relative to control; procedure, shortened: as §1
T2 sequence (whole entry): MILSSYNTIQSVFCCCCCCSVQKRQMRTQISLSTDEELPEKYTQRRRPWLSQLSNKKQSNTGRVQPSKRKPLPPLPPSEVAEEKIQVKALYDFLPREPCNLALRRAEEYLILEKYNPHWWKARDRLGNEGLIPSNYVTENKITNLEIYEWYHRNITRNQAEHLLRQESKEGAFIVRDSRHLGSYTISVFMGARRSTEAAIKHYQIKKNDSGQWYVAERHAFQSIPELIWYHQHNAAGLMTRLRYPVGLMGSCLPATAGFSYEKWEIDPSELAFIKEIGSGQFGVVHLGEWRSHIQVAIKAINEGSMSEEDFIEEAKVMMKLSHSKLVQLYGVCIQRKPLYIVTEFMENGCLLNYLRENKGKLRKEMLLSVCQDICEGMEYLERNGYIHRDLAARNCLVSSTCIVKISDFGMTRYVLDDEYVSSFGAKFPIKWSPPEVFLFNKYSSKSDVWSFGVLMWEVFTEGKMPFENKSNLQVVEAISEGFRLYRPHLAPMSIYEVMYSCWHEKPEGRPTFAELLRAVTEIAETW

[5] = biological target: Phosphorylase b kinase gamma catalytic chain, skeletal muscle/heart isoform (Homo sapiens) (UniProt Q16816); test: Competitive binding affinity to PHKG1 (unknown origin) at 10 uM in presence of ATP relative to control; procedure, shortened: as §1
[6] = biological target: Serine/threonine-protein kinase PAK 4 (Homo sapiens) (UniProt O96013); test: Competitive binding affinity to PAK4 (unknown origin) at 10 uM in presence of ATP relative to control; procedure, shortened: as §1
Chain of Serine/threonine-protein kinase PAK 4 (Homo sapiens) (O96013 whole entry, looked up): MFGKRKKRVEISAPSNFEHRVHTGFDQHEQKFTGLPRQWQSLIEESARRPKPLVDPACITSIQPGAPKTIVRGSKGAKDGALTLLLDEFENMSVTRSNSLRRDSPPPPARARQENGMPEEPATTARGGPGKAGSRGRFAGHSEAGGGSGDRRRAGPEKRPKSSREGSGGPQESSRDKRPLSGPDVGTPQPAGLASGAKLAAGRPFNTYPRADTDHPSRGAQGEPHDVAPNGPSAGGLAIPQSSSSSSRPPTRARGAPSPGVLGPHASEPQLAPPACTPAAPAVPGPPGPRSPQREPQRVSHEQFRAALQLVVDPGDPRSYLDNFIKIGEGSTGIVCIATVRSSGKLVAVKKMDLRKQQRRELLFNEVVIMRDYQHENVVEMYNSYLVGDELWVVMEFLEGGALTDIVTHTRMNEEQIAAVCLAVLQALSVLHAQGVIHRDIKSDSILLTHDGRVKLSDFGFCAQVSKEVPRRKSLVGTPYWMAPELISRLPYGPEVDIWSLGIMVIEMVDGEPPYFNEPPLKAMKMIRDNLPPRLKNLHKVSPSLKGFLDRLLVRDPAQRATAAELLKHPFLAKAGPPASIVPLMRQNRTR

[7] = biological target: Serine/threonine-protein kinase Nek6 (Homo sapiens) (UniProt Q9HC98); test: Competitive binding affinity to NEK6 (unknown origin) at 10 uM in presence of ATP relative to control; procedure, shortened: as §1
[8] = biological target: Tyrosine-protein kinase HCK (Homo sapiens) (UniProt P08631); test: Competitive binding affinity to HCK (unknown origin) at 10 uM in presence of ATP relative to control; procedure, shortened: as §2
[9] = biological target: Fibroblast growth factor receptor 2 (Homo sapiens) (UniProt P21802); test: Competitive binding affinity to FGFR2 (unknown origin) at 10 uM in presence of ATP relative to control; procedure, shortened: as §2
[10] = biological target: Serine/threonine-protein kinase PAK 5 (Homo sapiens) (UniProt Q9P286); test: Competitive binding affinity to PAK7/PAK5 (unknown origin) at 10 uM in presence of ATP relative to control; procedure, shortened: as §1
[11] = biological target: T3, Tyrosine-protein kinase ITK/TSK (Homo sapiens) (UniProt Q08881); test: Competitive binding affinity to ITK (unknown origin) at 10 uM in presence of ATP relative to control; procedure, shortened: as §2
T3 sequence (whole entry): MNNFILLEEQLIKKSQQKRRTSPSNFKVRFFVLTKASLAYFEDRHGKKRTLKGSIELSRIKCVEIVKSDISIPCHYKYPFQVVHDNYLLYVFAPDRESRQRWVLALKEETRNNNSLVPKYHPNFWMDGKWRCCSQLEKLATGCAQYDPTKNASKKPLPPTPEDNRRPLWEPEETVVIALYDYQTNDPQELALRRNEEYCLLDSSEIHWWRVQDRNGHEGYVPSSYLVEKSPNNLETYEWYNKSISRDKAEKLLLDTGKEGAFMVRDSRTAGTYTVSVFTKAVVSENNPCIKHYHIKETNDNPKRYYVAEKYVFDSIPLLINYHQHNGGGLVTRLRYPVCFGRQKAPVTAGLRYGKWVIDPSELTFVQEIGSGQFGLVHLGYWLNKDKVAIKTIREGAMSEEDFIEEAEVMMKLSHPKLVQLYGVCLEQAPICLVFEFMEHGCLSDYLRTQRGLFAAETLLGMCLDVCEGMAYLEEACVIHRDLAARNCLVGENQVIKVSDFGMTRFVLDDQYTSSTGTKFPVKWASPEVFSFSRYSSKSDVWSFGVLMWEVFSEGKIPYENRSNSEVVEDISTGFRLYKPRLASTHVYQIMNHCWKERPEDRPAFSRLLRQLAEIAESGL

[12] = biological target: Calcium/calmodulin-dependent protein kinase type II subunit delta (Homo sapiens) (UniProt Q13557); test: Competitive binding affinity to CAMK2D (unknown origin) at 10 uM in presence of ATP relative to control
Chain of Calcium/calmodulin-dependent protein kinase type II subunit delta (Homo sapiens) (Q13557 whole entry): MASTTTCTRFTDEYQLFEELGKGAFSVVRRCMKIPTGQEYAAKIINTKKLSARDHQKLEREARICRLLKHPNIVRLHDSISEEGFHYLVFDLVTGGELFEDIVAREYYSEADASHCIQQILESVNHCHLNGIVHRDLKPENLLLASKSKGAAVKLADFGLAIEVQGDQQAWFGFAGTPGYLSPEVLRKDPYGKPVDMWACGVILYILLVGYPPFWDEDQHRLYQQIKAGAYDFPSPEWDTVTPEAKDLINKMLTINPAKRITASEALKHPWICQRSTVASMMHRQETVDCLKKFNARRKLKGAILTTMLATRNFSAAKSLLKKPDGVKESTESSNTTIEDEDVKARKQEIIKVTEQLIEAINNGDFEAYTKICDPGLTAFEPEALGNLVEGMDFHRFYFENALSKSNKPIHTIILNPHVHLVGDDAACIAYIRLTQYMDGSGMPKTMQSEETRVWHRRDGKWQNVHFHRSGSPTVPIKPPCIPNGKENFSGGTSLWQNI

[13] = biological target: Vascular endothelial growth factor receptor 3 (Homo sapiens) (UniProt P35916); test: Competitive binding affinity to FLT4 (unknown origin) at 10 uM in presence of ATP relative to control; procedure, shortened: as §2
[14] = biological target: 5'-AMP-activated protein kinase catalytic subunit alpha-1 (Homo sapiens) (UniProt Q13131); test: Competitive binding affinity to AMPKalpha1 (unknown origin) at 10 uM in presence of ATP relative to control
Chain of 5'-AMP-activated protein kinase catalytic subunit alpha-1 (Homo sapiens) (Q13131 whole entry, looked up): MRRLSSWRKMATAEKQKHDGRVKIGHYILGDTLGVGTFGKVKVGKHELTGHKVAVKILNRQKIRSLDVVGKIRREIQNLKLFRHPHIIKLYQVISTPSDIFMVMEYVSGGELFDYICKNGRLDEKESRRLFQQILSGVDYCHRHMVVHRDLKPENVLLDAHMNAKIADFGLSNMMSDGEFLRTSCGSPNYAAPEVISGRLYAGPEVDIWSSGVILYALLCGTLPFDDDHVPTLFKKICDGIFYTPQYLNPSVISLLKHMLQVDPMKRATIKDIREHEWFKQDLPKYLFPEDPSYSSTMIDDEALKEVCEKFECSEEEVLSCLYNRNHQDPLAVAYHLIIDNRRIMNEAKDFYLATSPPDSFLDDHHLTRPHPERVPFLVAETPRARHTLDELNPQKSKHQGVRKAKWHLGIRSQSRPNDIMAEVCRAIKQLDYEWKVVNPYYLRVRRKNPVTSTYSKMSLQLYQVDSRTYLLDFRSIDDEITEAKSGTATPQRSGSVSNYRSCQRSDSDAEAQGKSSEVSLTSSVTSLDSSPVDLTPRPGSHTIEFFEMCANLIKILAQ

[15] = biological target: Death-associated protein kinase 2 (Homo sapiens, UniProt Q9UIK4); test: Competitive binding affinity to DAPK2 (unknown origin) at 10 uM in presence of ATP relative to control
Procedure, shortened: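 In vitro ATP-site competition binding assay across a diverse panel of 128 kinases, with each compound tested at a single concentration. Kinase binding is expressed relative to control.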

[16] = biological target: Serine/threonine-protein kinase B-raf (Homo sapiens) (UniProt P15056); test: Competitive binding affinity to BRAF (unknown origin) at 10 uM in presence of ATP relative to control
Chain of Serine/threonine-protein kinase B-raf (Homo sapiens) (P15056 whole entry): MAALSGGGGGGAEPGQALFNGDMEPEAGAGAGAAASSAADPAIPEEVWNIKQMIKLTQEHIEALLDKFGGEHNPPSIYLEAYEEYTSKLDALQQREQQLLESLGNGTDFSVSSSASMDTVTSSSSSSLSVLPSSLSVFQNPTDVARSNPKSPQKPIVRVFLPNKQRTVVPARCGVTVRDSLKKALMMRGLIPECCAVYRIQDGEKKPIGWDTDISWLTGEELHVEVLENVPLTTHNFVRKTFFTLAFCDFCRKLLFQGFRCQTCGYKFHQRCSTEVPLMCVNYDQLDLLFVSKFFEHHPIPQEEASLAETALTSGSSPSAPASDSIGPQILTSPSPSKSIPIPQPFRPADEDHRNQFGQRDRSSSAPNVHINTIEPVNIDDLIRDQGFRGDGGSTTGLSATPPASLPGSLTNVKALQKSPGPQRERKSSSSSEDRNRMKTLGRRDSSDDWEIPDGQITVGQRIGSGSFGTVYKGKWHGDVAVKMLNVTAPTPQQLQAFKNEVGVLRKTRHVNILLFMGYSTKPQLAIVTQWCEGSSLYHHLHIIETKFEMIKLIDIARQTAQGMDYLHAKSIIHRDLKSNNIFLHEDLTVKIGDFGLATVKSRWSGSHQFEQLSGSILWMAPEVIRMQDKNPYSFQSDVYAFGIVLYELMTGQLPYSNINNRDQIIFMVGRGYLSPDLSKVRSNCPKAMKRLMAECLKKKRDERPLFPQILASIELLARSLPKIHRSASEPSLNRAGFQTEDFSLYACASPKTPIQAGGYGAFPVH

SMILES	inhibition [1] [%]	inhibition [2] [%]	inhibition [3] [%]	inhibition [4] [%]	inhibition [5] [%]	inhibition [6] [%]	inhibition [7] [%]	inhibition [8] [%]	inhibition [9] [%]	inhibition [10] [%]	inhibition [11] [%]	inhibition [12] [%]	inhibition [13] [%]	inhibition [14] [%]	inhibition [16] [%]	inhibition [15] [%]
N[C@H]1CC[C@H](Nc2nccc(-n3nnc4ccccc43)n2)CC1	< 50	< 50	< 50	< 50	93	< 50	< 50	78	< 50	< 50	< 50	83	< 50	86	< 50	94
O[C@H]1CC[C@H](Nc2nccc(-c3n[nH]c4ccccc34)n2)CC1	< 50	< 50	98	< 50	77	92	77	66	< 50	86	96	91	87	92	< 50	94
CS(=O)(=O)CCCOc1cccc2c1ccn2-c1ccnc(N[C@H]2CC[C@H](C(=O)N3CCC(O)CC3)CC2)n1																> 85
O=C([C@H]1CC[C@H](Nc2nccc(-n3nnc4ccccc43)n2)CC1)N1CCOCC1	< 50	< 50	< 50	< 50	< 50	< 50	66	< 50	< 50	< 50	< 50	< 50	< 50	< 50	< 50	< 50

The next lines start with results.

inhibition [1] [%]	inhibition [2] [%]	inhibition [3] [%]	inhibition [4] [%]	inhibition [5] [%]	inhibition [6] [%]	inhibition [7] [%]	inhibition [8] [%]	inhibition [9] [%]	inhibition [10] [%]	inhibition [11] [%]	inhibition [12] [%]	inhibition [13] [%]	inhibition [14] [%]	inhibition [16] [%]	SMILES	inhibition [15] [%]
< 50	< 50	< 50	< 50	< 50	< 50	< 50	< 50	< 50	< 50	< 50	93	< 50	< 50	< 50	O[C@H]1CC[C@H](Nc2nccc(-n3ncc4ccccc43)n2)CC1	< 50
< 50	< 50	< 50	< 50	< 50	< 50	< 50	< 50	< 50	< 50	< 50	85	< 50	< 50	< 50	O[C@H]1CC[C@H](Nc2nccc(-n3ccc4ccccc43)n2)CC1	< 50
96	< 50	< 50	< 50	< 50	< 50	73	< 50	< 50	< 50	< 50	74	< 50	< 50	< 50	O[C@H]1CC[C@H](Nc2nccc(-n3nnc4ccccc43)n2)CC1	96
